# Calls of active or inactive are those of the source. The calls are words filed in the database; no cut-off is given here.
# Legend:
# A549 = experiment: Antiproliferative activity against human A549 cells after 72 hrs by CCK-8 assay; format: functional, cell-based; details: A549, 72 h
# How it was run: (§1)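 Cells seeded at 5 × 10³/well; A549, MCF7 and SH-SY5Y grown in DMEM, CNE and L-02 in RPMI-1640 (10% FBS, pen/strep, 37 °C, 5% CO₂). Compounds in DMSO, diluted in medium; 72 h exposure versus DMSO vehicle. CCK-8 absorbance read at 450 nm; viability taken as treated/control absorbance, IC₅₀ from curve fit. Triplicate wells, three independent experiments.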
# MCF7 [1] = experiment: Antiproliferative activity against human MCF7 cells after 72 hrs by CCK-8 assay; format: functional, cell-based; details: MCF7, 72 h; how it was run: as §1
# SH-SY5Y = experiment: Antiproliferative activity against human SH-SY5Y cells after 72 hrs by CCK-8 assay; format: functional, cell-based; how it was run: as §1
# CNE = experiment: Antiproliferative activity against human CNE cells after 72 hrs by CCK-8 assay; format: functional, cell-based; how it was run: as §1
# L02 = experiment: Antiproliferative activity against human L02 cells after 72 hrs by CCK-8 assay; format: cell-based; details: L02, 72 h; how it was run: as §1
# MCF7 [2] = experiment: Cell cycle arrest in human MCF7 cells assessed as accumulation of cells G1 phase at 0.3 uM after 24 hrs by propidium iodide/RNase A staining-based flow cytometric analysis (reference value: 60.6%); format: functional
# MCF7 [3] = experiment: Cell cycle arrest in human MCF7 cells assessed as accumulation of cells S phase at 0.3 uM after 24 hrs by propidium iodide/RNase A staining-based flow cytometric analysis (reference value: 6.75%); format: functional
# MCF7 [4] = experiment: Cell cycle arrest in human MCF7 cells assessed as accumulation of cells G2 phase at 0.3 uM after 24 hrs by propidium iodide/RNase A staining-based flow cytometric analysis (reference value: 35.08%); format: functional
# MCF7 [5] = experiment: Cell cycle arrest in human MCF7 cells assessed as accumulation of cells G1 phase at 0.6 uM after 24 hrs by propidium iodide/RNase A staining-based flow cytometric analysis (reference value: 60.6%); format: functional
# MCF7 [6] = experiment: Cell cycle arrest in human MCF7 cells assessed as accumulation of cells S phase at 0.6 uM after 24 hrs by propidium iodide/RNase A staining-based flow cytometric analysis (reference value: 6.75%); format: functional
# MCF7 [7] = experiment: Cell cycle arrest in human MCF7 cells assessed as accumulation of cells G2 phase at 0.6 uM after 24 hrs by propidium iodide/RNase A staining-based flow cytometric analysis (reference value: 35.08%); format: functional
# MCF7 [8] = experiment: Cell cycle arrest in human MCF7 cells assessed as accumulation of cells G1 phase at 1.2 uM after 24 hrs by propidium iodide/RNase A staining-based flow cytometric analysis (reference value: 60.6%); format: functional
# MCF7 [9] = experiment: Cell cycle arrest in human MCF7 cells assessed as accumulation of cells S phase at 1.2 uM after 24 hrs by propidium iodide/RNase A staining-based flow cytometric analysis (reference value: 6.75%); format: functional
# MCF7 [10] = experiment: Cell cycle arrest in human MCF7 cells assessed as accumulation of cells G2 phase at 1.2 uM after 24 hrs by propidium iodide/RNase A staining-based flow cytometric analysis (reference value: 35.08%); format: functional
# MCF7 [11] = experiment: Cell cycle arrest in human MCF7 cells assessed as accumulation of cells S phase after 24 hrs by propidium iodide/RNase A staining-based flow cytometric analysis; format: functional
# MCF7 [12] = experiment: Induction of apoptosis in human MCF7 cells assessed as improved staining brightness at 0.3 to 1.2 uM after 24 hrs by Hoechst 33342 staining-based fluorescence microscopic analysis; format: functional, cell-based
# How it was run: (§2)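 MCF7 exposed to 0.3, 0.6 or 1.2 µM for 24 h, then stained with 5 µg/mL Hoechst 33342 for 20 min at 37 °C under 5% CO₂. Nuclear morphology (brightness, chromatin condensation, fragmentation) examined by fluorescence microscopy at ×100.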
# MCF7 [13] = experiment: Induction of apoptosis in human MCF7 cells assessed as nuclear condensation at 0.3 to 1.2 uM after 24 hrs by Hoechst 33342 staining-based fluorescence microscopic analysis; format: functional, cell-based; how it was run: as §2
# MCF7 [14] = experiment: Induction of apoptosis in human MCF7 cells assessed as nuclear fragmentation at 0.3 to 1.2 uM after 24 hrs by Hoechst 33342 staining-based fluorescence microscopic analysis; format: functional, cell-based; how it was run: as §2
# MCF7 [15] = experiment: Induction of apoptosis in human MCF7 cells assessed as viable cells at 0.3 uM after 24 hrs by Annexin V-FITC/propidium iodide staining-based flow cytometric analysis (reference value: 97.5%); format: functional; details: MCF7, 24 h, read-out: Activity
# MCF7 [16] = experiment: Induction of apoptosis in human MCF7 cells assessed as early apoptotic cells at 0.3 uM after 24 hrs by Annexin V-FITC/propidium iodide staining-based flow cytometric analysis (reference value: 0.816%); format: functional
# MCF7 [17] = experiment: Induction of apoptosis in human MCF7 cells assessed as late apoptotic cells at 0.3 uM after 24 hrs by Annexin V-FITC/propidium iodide staining-based flow cytometric analysis (reference value: 1.22%); format: functional
# MCF7 [18] = experiment: Induction of apoptosis in human MCF7 cells assessed as viable cells at 0.6 uM after 24 hrs by Annexin V-FITC/propidium iodide staining-based flow cytometric analysis (reference value: 97.5%); format: functional; details: MCF7, 24 h, read-out: Activity
# MCF7 [19] = experiment: Induction of apoptosis in human MCF7 cells assessed as necrotic cells at 0.3 uM after 24 hrs by Annexin V-FITC/propidium iodide staining-based flow cytometric analysis (reference value: 0.426%); format: functional
# MCF7 [20] = experiment: Induction of apoptosis in human MCF7 cells assessed as early apoptotic cells at 0.6 uM after 24 hrs by Annexin V-FITC/propidium iodide staining-based flow cytometric analysis (reference value: 0.816%); format: functional
# MCF7 [21] = experiment: Induction of apoptosis in human MCF7 cells assessed as late apoptotic cells at 0.6 uM after 24 hrs by Annexin V-FITC/propidium iodide staining-based flow cytometric analysis (reference value: 1.22%); format: functional
# MCF7 [22] = experiment: Induction of apoptosis in human MCF7 cells assessed as necrotic cells at 0.6 uM after 24 hrs by Annexin V-FITC/propidium iodide staining-based flow cytometric analysis (reference value: 0.426%); format: functional
# MCF7 [23] = experiment: Induction of apoptosis in human MCF7 cells assessed as viable cells at 1.2 uM after 24 hrs by Annexin V-FITC/propidium iodide staining-based flow cytometric analysis (reference value: 97.5%); format: functional; details: MCF7, 24 h, read-out: Activity
# MCF7 [24] = experiment: Induction of apoptosis in human MCF7 cells assessed as early apoptotic cells at 1.2 uM after 24 hrs by Annexin V-FITC/propidium iodide staining-based flow cytometric analysis (reference value: 0.816%); format: functional
# MCF7 [25] = experiment: Induction of apoptosis in human MCF7 cells assessed as late apoptotic cells at 1.2 uM after 24 hrs by Annexin V-FITC/propidium iodide staining-based flow cytometric analysis (reference value: 1.22%); format: functional
# MCF7 [26] = experiment: Induction of apoptosis in human MCF7 cells assessed as necrotic cells at 1.2 uM after 24 hrs by Annexin V-FITC/propidium iodide staining-based flow cytometric analysis (reference value: 0.426%); format: functional
# MCF7 [27] = experiment: Induction of apoptosis in human MCF7 cells assessed as increase in caspase3 activation at 0.3 to 1.2 uM after 72 hrs by Western blot analysis; format: functional, cell-based
# How it was run: (§3)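 MCF7 exposed to 0.3, 0.6 or 1.2 µM for 72 h. Total protein (30 µg, BCA-quantified) run on SDS-PAGE and transferred to PVDF. Membranes blocked in 5% milk/TBS-0.05% Tween 20 for 2 h at room temperature, probed overnight at 4 °C with anti-cleaved caspase-3, caspase-9 and β-actin (loading control), then HRP anti-rabbit IgG; ECL detection.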
# MCF7 [28] = experiment: Induction of apoptosis in human MCF7 cells assessed as increase in caspase9 activation at 0.3 to 1.2 uM after 72 hrs by Western blot analysis; format: functional, cell-based; how it was run: as §3
smiles,measurement,setting,value
Fc1cnc2nc1Nc1cccc(c1)Nc1ncc(Cl)c(n1)Nc1cccc(c1)N2,IC50,A549,> 50 µM
same,IC50,MCF7 [1],> 50 µM
same,IC50,SH-SY5Y,> 50 µM
same,IC50,CNE,> 50 µM
same,IC50,L02,> 50 µM
Cc1cnc2nc1Nc1cc(cc(N3CCCC3)c1)Nc1ncc(C)c(n1)Nc1cc(cc(N3CCCC3)c1)N2,IC50,A549,4.25 µM
same,IC50,MCF7 [1],4.9 µM
same,IC50,SH-SY5Y,7.21 µM
same,IC50,CNE,> 50 µM
same,IC50,L02,30.8 µM
c1cc2cc(c1)Nc1nccc(n1)Nc1cccc(c1)Nc1nccc(n1)N2,IC50,A549,> 50 µM
same,IC50,MCF7 [1],> 50 µM
same,IC50,SH-SY5Y,> 50 µM
same,IC50,CNE,> 50 µM
same,IC50,L02,> 50 µM
FC(F)(F)c1cc2cc(c1)Nc1nc(ncc1Cl)Nc1cc(cc(C(F)(F)F)c1)Nc1nc(ncc1Cl)N2,IC50,A549,> 50 µM
same,IC50,MCF7 [1],> 50 µM
same,IC50,SH-SY5Y,> 50 µM
same,IC50,CNE,> 50 µM
same,IC50,L02,> 50 µM
c1cc2nc(n1)Nc1cc(cc(N3CCCC3)c1)Nc1ccnc(n1)Nc1cc(cc(N3CCCC3)c1)N2,IC50,A549,0.94 µM
same,IC50,MCF7 [1],0.58 µM
same,IC50,SH-SY5Y,1.82 µM
same,IC50,CNE,46.5 µM
same,IC50,L02,25.6 µM
same,Activity,MCF7 [2],55.71%
same,Activity,MCF7 [3],11.54%
same,Activity,MCF7 [4],34.8%
same,Activity,MCF7 [5],56.54%
same,Activity,MCF7 [6],17.49%
same,Activity,MCF7 [7],25.13%
same,Activity,MCF7 [8],52.9%
same,Activity,MCF7 [9],38.08%
same,Activity,MCF7 [10],7.88%
same,Activity,MCF7 [11],Dose-dependent effect
same,Activity,MCF7 [12],Active
same,Activity,MCF7 [13],Active
same,Activity,MCF7 [14],Active
same,viability at 0.3 µM,MCF7 [15],92.7%
same,Activity,MCF7 [16],5.76%
same,Activity,MCF7 [17],1.35%
same,viability at 0.6 µM,MCF7 [18],73.8%
same,Activity,MCF7 [19],0.148%
same,Activity,MCF7 [20],23.2%
same,Activity,MCF7 [21],2.86%
same,Activity,MCF7 [22],0.197%
same,viability at 1.2 µM,MCF7 [23],69.1%
same,Activity,MCF7 [24],26.6%
same,Activity,MCF7 [25],4.2%
same,Activity,MCF7 [26],0.232%
same,Activity,MCF7 [27],Active
same,Activity,MCF7 [28],Active
COc1cnc2nc1Nc1cc(cc(C(F)(F)F)c1)Nc1ncc(OC)c(n1)Nc1cc(cc(C(F)(F)F)c1)N2,IC50,A549,> 50 µM
same,IC50,MCF7 [1],> 50 µM
same,IC50,SH-SY5Y,> 50 µM
same,IC50,CNE,> 50 µM
same,IC50,L02,> 50 µM
Cc1cnc2nc1Nc1cc(cc(C(F)(F)F)c1)Nc1ncc(C)c(n1)Nc1cc(cc(C(F)(F)F)c1)N2,IC50,A549,> 50 µM
same,IC50,MCF7 [1],> 50 µM
same,IC50,SH-SY5Y,> 50 µM
same,IC50,CNE,> 50 µM
same,IC50,L02,> 50 µM
CCOC(=O)c1cc2cc(c1)Nc1nc(ncc1Cl)Nc1cc(cc(C(=O)OCC)c1)Nc1nc(ncc1Cl)N2,IC50,A549,> 50 µM
same,IC50,MCF7 [1],> 50 µM
same,IC50,SH-SY5Y,> 50 µM
same,IC50,CNE,> 50 µM
same,IC50,L02,> 50 µM
COc1cnc2nc1Nc1cccc(c1)Nc1ncc(OC)c(n1)Nc1cccc(c1)N2,IC50,A549,> 50 µM
same,IC50,MCF7 [1],> 50 µM
same,IC50,SH-SY5Y,> 50 µM
same,IC50,CNE,> 50 µM
same,IC50,L02,> 50 µM
FC(F)(F)c1cc2cc(c1)Nc1nccc(n1)Nc1cc(cc(C(F)(F)F)c1)Nc1nccc(n1)N2,IC50,A549,2.05 µM
same,IC50,MCF7 [1],5.38 µM
same,IC50,SH-SY5Y,1.43 µM
same,IC50,CNE,15.6 µM
same,IC50,L02,20.4 µM
Brc1cc2cc(c1)Nc1nccc(n1)Nc1cc(Br)cc(c1)Nc1nccc(n1)N2,IC50,A549,6.55 µM
same,IC50,MCF7 [1],9.24 µM
same,IC50,SH-SY5Y,2.96 µM
same,IC50,CNE,> 50 µM
same,IC50,L02,47.9 µM
